HIV Env fusion – inhibitors of HIV Env-mediated cell fusion; inhibition, % at 12.3 µM; HeLa-JRFL Env/CEM21 cell fusion, luciferase; 360,000 compounds, 1.1% hits; AID 651610;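 active = mean replicate inhibition score of at least 50 and every replicate individually at or above 50; inconclusive = only one of the two criteria met; inactive = mean below 50 and not all replicates reaching 50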
GSIS activator – primary screen for activators of insulin secretion dependent on glucose, INS-1E cells, GLuc reporter luminescence. INS-1E GLuc reporter insulin secretion, 2-3 h. activation, % at 16.6 µM. 370,000 compounds, 0.61% hits;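 active = lowest replicate activation of at least 40%, so every replicate reaches that level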
Cneo AK release – causes C. neoformans cell lysis; adenylate kinase release luminescence, 4 h; normalised: neutral wells 0, clomiphene wells 100; lysis activity, % at 15 µM; 360,000 compounds, 0.2% hits;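 active = mean lysis activity across replicates of at least 80%, whatever share of replicates individually reach that level; inactive = mean lysis activity below 80%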
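Assay system: Cryptococcus neoformans yeast cells / Dosing: single-point compound dose / Timing: 4 h at 37 °C static, read 1 h later / Measured by: luminescence of released adenylate kinase using an AK detection reagent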
miR122 inh – blocks miR-122 activity in Huh7 sensor cells. 340,000 compounds, 0.3% hits. activation (reporter increase), % at 12.5 µM. AID 602342. Huh7 miR-122 Renilla luciferase sensor, 48 h; neutral wells = 0, positive control = 100;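 active = mean replicate activation score at least 90 and every replicate individually at or above 90; inconclusive = only one of the two criteria met; inactive = neither criterion met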;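 also: higher luciferase means less miR-122 activity so hits act as miR-122 inhibitors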
Rtt109 HAT inh – C. albicans Rtt109 histone acetyltransferase inhibition. Q5AAJ8. purified Rtt109/Vps75, ThioGlo CoA-SH fluorescence, 4 h. inhibition, % at 34.9 µM. 330,000 compounds, 0.16% hits. AID 540336;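 active = inhibition of at least 50% in every replicate; inconclusive = best replicate reaches 50% inhibition but some replicates fall short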
Target sequence (Q5AAJ8 whole entry, looked up): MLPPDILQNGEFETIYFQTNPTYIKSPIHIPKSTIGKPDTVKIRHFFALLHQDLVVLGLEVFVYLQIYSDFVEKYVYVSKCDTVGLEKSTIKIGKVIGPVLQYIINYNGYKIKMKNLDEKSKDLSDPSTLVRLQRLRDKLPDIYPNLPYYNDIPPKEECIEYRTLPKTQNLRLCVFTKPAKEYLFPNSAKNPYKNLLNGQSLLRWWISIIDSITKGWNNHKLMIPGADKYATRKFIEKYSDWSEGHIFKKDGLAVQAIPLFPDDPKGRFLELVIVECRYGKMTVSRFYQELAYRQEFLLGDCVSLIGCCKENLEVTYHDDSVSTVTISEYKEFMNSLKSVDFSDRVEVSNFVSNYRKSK
dFosB act-1 – enhances mouse delta FosB homodimer DNA binding; P13346; purified delta FosB, TAMRA-CDK5 oligo fluorescence polarization; percent of positive-control signal above neutral wells; activation, % at 25 µM; 340,000 compounds, 0.99% hits;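 active = mean activation above about 17%, with every replicate also reaching it, limit read from the data, passing the limit was not always enough; inconclusive = only one of the two conditions met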
Target sequence (P13346 whole entry, looked up): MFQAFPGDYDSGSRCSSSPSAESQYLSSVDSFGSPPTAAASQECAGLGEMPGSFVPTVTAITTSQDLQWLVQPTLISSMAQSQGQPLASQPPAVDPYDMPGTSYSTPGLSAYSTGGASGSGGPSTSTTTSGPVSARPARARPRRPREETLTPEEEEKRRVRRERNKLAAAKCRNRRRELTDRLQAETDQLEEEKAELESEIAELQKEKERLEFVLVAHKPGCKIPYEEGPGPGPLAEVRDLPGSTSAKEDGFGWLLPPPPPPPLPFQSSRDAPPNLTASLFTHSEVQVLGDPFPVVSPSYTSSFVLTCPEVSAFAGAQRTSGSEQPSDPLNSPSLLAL
dFosB act-2 – delta FosB (mouse) homodimer activation; activation, % at 24.9 µM; shares compounds with dFosB act-1; purified delta FosB, TAMRA-CDK5 oligo fluorescence polarization; normalised: neutral wells 0, positive control 100; 2,400 tested, under 10 active;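 active = highest replicate activation at or above 34% and every replicate reaching that threshold; inconclusive = meets only one of the two criteria; inactive = meets neither criterion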;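 also: higher polarization means more probe DNA bound by delta FosB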
A number is an active result; . = inactive; ? = inconclusive; / = not tested or not shown; [ ] = dose if it differs, or a comment. A selection: hits, their analogues and other compounds. The true share with any hit is near 2.4%.

SMILES	HIV Env fusion	GSIS activator	Cneo AK release	miR122 inh	Rtt109 HAT inh	dFosB act-1	dFosB act-2
COc1ccc(/C=C2\SC(=O)N(CC(=O)NNC(=O)c3ccccc3O)C2=O)cc1	.	.	/	/	.	66.5	.
O=C(/C=C/c1cccnc1)c1ccc(NC(=O)c2cccc(Br)c2)cc1	.	/	.	.	.	46	.
Fc1ccc(Nc2nc(-c3ccncc3)nc3ccccc23)cc1F	.	.	.	.	.	89	.
CCN(C(=O)COC(=O)/C=C/c1cccc([N+](=O)[O-])c1)c1c(N)n(Cc2ccccc2)c(=O)[nH]c1=O	/	.	.	.	.	.	/
O=C(N/N=C/c1ccc2c(c1)OCO2)c1ccc(NC(=O)c2ccc(F)cc2)cc1	.	.	.	/	.	103	.
O=C(NC(=S)Nc1nc(-c2ccccc2)cs1)c1cccnc1	.	/	/	.	.	.	/
Nc1nonc1-n1nnc(C(=O)N/N=C/c2ccc3c(c2)OCO3)c1-c1ccccc1	.	.	.	.	.	18	.
NC1=NC(=O)/C(=C/c2cccc(F)c2)S1	.	.	.	.	.	.	/
CS(=O)(=O)c1ccc(Cl)c(NC(=O)CN2CCCC2c2ccc3c(c2)OCCCO3)c1 (configuration not stated)	61	/	.	.	.	.	/
COc1ccc(C[C@@H]2CCn3nncc3COC[C@H](c3ccccc3)NC2=O)cc1	/	.	/	/	/	/	/
O=C(Cn1nnc2c(cnn2-c2ccccc2)c1=O)NCc1cccs1	/	/	.	.	.	38	.
CCCn1nc(C(=O)Nc2cc(S(=O)(=O)Nc3ccc(OC)cc3)ccc2O)c2ccccc2c1=O	.	/	.	.	.	20.8	.
C=CCn1c(C)cc(C(=O)CN2C(=O)c3ccccc3S2(=O)=O)c1C	/	/	.	.	?	.	/
O=C(C[C@@H]1CC[C@@H]2[C@H](COC[C@@H](O)CN2C(=O)c2cccnc2)O1)Nc1ccc(-c2ccccc2)cc1	.	.	.	.	/	/	/
Nn1c(SCC(=O)Nc2ccc3c(c2)OCO3)nnc1-c1ccc(Cl)cc1	.	/	.	.	/	64	.
COc1ccc(/C=C2\SC(=O)N(CC(=O)NC3C=CS(=O)(=O)C3)C2=O)cc1 (configuration not stated)	.	.	.	.	.	41.0	.
CCCNC(=O)N(C)C[C@H]1Oc2ncc(-c3ccncc3)cc2C(=O)N([C@H](C)CO)C[C@H]1C	.	.	.	.	/	/	/
COc1ccc(S(=O)(=O)N[C@@H]2CC[C@@H](CC(=O)N3CCc4ccccc4C3)O[C@@H]2CO)cc1	.	.	.	/	/	/	/
COc1ccc(NC(=O)Nc2ccc3c(c2)[C@H]2C[C@H](CC(=O)NCc4ccncc4)O[C@@H](CO)[C@H]2O3)cc1	.	.	.	.	/	/	/
Cc1ccc(-c2ccc(/C=N/NC(=S)Nc3ccccc3)o2)cc1[N+](=O)[O-]	.	.	.	.	.	.	/
CN(C)CCN(C(=O)c1ccc2c(c1)CCCC2)c1nc2cc3c(cc2s1)OCCO3	.	.	.	/	.	?	/
CCOC(=O)[C@H]1[C@H]2COc3ccc(Br)cc3[C@@H]2N2C(=O)N(c3ccc(F)cc3)C(=O)[C@@]12C	.	.	.	.	.	.	/
COc1ccc(-c2nnc(SCC(=O)c3ccc(O)cc3O)o2)cc1	.	.	.	/	.	40	.
COc1ccc(CNC(=S)Nc2cccc(Cl)c2)cc1	.	/	.	.	/	/	/
O=C1COc2ccc(C(=O)COC(=O)c3sc4ccccc4c3Cl)cc2N1	.	.	.	.	.	93.8	.
SMILES	HIV Env fusion	GSIS activator	Cneo AK release	miR122 inh	Rtt109 HAT inh	dFosB act-1	dFosB act-2
Cc1ccccc1OCC(O)CN1CCN(CCN2C(=O)c3cccc4cccc(c34)C2=O)CC1 (configuration not stated)	.	.	/	/	.	50	.
Cc1cccc(C)c1OCC(O)CN1CCC(CN2C(=O)c3cccc4cccc(c34)C2=O)CC1 (configuration not stated)	?	/	.	.	.	74	.
CNC[C@@H]1Oc2ccc(NC(=O)Nc3ccccc3)cc2C(=O)N([C@H](C)CO)C[C@@H]1C	.	.	.	.	/	/	/
N#Cc1cc2ccncc2c2ccccc12	.	.	.	.	/	/	/
COc1ccc(NC(=O)c2ccc3c(=O)n(-c4ccc(OC)cc4OC)c(=S)[nH]c3c2)c(OC)c1	.	.	/	/	.	.	/
O=C(CN1CCc2ccccc2C1)Nc1ccc(Br)cc1	.	/	.	.	/	.	/
CC(=O)Nc1ccc(NC(=O)c2ccc(COc3ccccc3Br)o2)cc1	.	.	.	/	.	68.8	.
C[C@@H]1CN([C@H](C)CO)C(=O)c2cc(C3=CCCC3)cnc2O[C@@H]1CN(C)Cc1ccccc1F	/	.	.	.	/	/	/
CCCC(=O)Nc1ccc2c(c1)C(=O)N(C)C[C@H](OC)[C@@H](C)CN(Cc1cncnc1)[C@@H](C)CO2	.	.	.	/	/	/	/
CCN1C(=O)[C@H]2[C@@H](c3ccc(C)cc3)N3C(=O)N(c4cccc(C)c4)C(=O)[C@@]3(Cc3ccccc3)[C@H]2C1=O	.	.	.	.	.	.	/
CCc1cc2cc3c(cc2nc1SCC(=O)Nc1c[nH]c(=O)[nH]c1=O)OCO3	.	.	.	/	.	70	.
CC(NC(=O)COC(=O)c1cc2ccccc2cc1O)c1ccccc1 (configuration not stated)	.	.	.	.	.	24.0	.
C[C@@H]1CN([C@@H](C)CO)C(=O)c2cccc(NS(=O)(=O)c3ccccc3)c2O[C@@H]1CN(C)Cc1ccc(Cl)c(Cl)c1	73[16.7 µM]	.	.	.	/	/	/
C/C(=N\NC(=O)c1ccccc1)c1cccc(Br)c1	.	.	/	/	.	.	/
N#C/C(=C/c1ccc(Sc2nc3ccccc3[nH]2)o1)c1cccc(Br)c1	/	/	.	.	.	.	/
Cc1ccc(S(=O)(=O)NCc2ccncc2)cc1C	.	.	/	.	.	.	/
O=C(NCc1nc(-c2ccc(C(F)(F)F)cc2)no1)Nc1ccc(OC(F)(F)F)cc1	.	.	.	.	.	23.5	.
COc1ccc2oc(C(=O)OCC(=O)Nc3cc(S(=O)(=O)N4CCOCC4)ccc3C)c(C)c2c1	.	.	/	/	.	38	.
N#Cc1ccccc1/C=N/Nc1nc(-c2ccccc2)c2cc(Cl)ccc2n1	.	.	.	.	.	19	.
CC(=O)Nc1ccc(Nc2nc(-c3ccccc3)nc3ccccc23)cc1	.	.	/	/	.	.	/
COc1ccc(N2C(=O)c3ccccc3NC2c2ccc(OC)c(Cn3nnc4ccccc43)c2)cc1 (configuration not stated)	.	.	/	/	.	30.2	.
O=C(Nc1nc(-c2ccccc2)nc2ccccc12)c1ccc(F)cc1	.	.	/	.	.	22	.
